From ChEMBL document CHEMBL4311965, “Antimicrobial activity of amphipathic α,α-disubstituted β-amino amide derivatives against ESBL - CARBA producing multi-resistant bacteria; effect of halogenation, lipophilicity and cationic character” (Eur J Med Chem, 2019) come the findings set out here.

In brackets after ≈: the same amount, converted by molar mass.

For one series, the system named is HepG2. Put plainly: Cytotoxicity against human HepG2 cells assessed as reduction in cell viability incubated for 4 hrs by CellTiter 96 Aqueous One Solution Reagent based assay. To be noted: HepG2, 4 h. In short, it runs like this: (§1)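 HepG2 and MRC-5 cells seeded at 35 000 and 15 000 cells/well respectively, then held overnight at 37 °C, 5% CO₂. Compounds in serum-free MEM Earle's applied for 4 h. MTS reagent (CellTiter 96 AQueous One) added for a further 1 h, absorbance read at 485 nm. Survival expressed relative to medium (negative) and Triton X-100 (positive) controls.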

Series [1] in a line: Aqueous solubility of the compound in DMSO. Type of series: physicochemical.
The next series has as its system Pseudomonas aeruginosa. Put plainly: Antibacterial activity against Pseudomonas aeruginosa PA01 DSM 19880 (ATCC 15692) cultured in MHB medium assessed as no bacterial growth incubated at 37 degC for 24 hrs by microdilution susceptibility test. Type of series: functional. To be noted: PAO1 DSM 19880 (ATCC 15692). An outline of the steps:
(§2)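 Broth microdilution per CLSI M07-A9 with modifications. Inoculum about 2.5–3 x 10⁴ cells/mL in Mueller-Hinton broth, mixed 1:1 with test derivative. DMSO stocks diluted in double-distilled water, final DMSO <1%. Incubation 24 h at 37 °C (20 °C for C. glutamicum). Growth and sterility controls included; oxytetracycline reference.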
On the technique in general: Dilution methods test growth across graded concentrations, often in twofold steps.

In another series the test system is Escherichia coli. Put plainly: Antibacterial activity against Escherichia coli ATCC 25922 cultured in MHB medium assessed as no bacterial growth incubated at 37 degC for 24 hrs by microdilution susceptibility test. The series is classed as functional. The conditions noted are these: ATCC 25922, 24 h. An outline of the steps: as §2
Series [2] deals with Corynebacterium glutamicum. Nature of the series: Antibacterial activity against Corynebacterium glutamicum ATCC 13032 cultured in MHB medium assessed as no bacterial growth incubated at 20 degC for 24 hrs by microdilution susceptibility test. Type of series: functional. The conditions noted are these: ATCC 13032, 24 h. An outline of the steps: as §2
A further series relates to Staphylococcus aureus. Put plainly: Antibacterial activity against Staphylococcus aureus ATCC 9144 cultured in MHB medium assessed as no bacterial growth incubated at 37 degC for 24 hrs by microdilution susceptibility test. The series is classed as functional. The conditions noted are these: ATCC 9144, 24 h. In short, it runs like this:
as §2

Another series relates to Erythrocyte. Nature of the series: Hemolytic activity against human RBC incubated for 1 hr. Type of series: cell-based. In short, it runs like this: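 Heparinized human blood washed three times in warm PBS and set to 10% hct. Erythrocytes at 1% v/v final, with compound in PBS (DMSO <1%), shaken 1 h at 37 °C and then centrifuged. Supernatant absorbance read at 405 and 545 nm after PBS background subtraction. Haemolysis taken relative to 1% Triton X-100. Three independent replicates, EC50 averaged.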

A short description of series [3]: Selectivity index, ratio of EC50 for hemolytic activity against human RBC to MIC for antibacterial activity against Staphylococcus aureus ATCC 9144. Type of series: toxicity. The conditions noted are these: human red blood cells (RBC). In short, it runs like this:
(§3)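 Selectivity index is the RBC haemolysis EC50 divided by the MIC against the E. coli or S. aureus reference strain.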

The next series deals with MRC5. Nature of the series: Cytotoxicity against human MRC5 cells assessed as reduction in cell viability incubated for 4 hrs by CellTiter 96 Aqueous One Solution Reagent based assay. To be noted: MRC5, 4 h. An outline of the steps:
as §1

Series [4] is described as follows: Selectivity index, ratio of EC50 for hemolytic activity against human RBC to MIC for antibacterial activity against Escherichia coli ATCC 25922. Type of series: toxicity. The conditions noted are these: human red blood cells (RBC). An outline of the steps:
as §3

Turning to `N#CC(Cc1cc(F)cc(F)c1)(Cc1cc(F)cc(F)c1)C(=O)NCCN`, the EC50 (as a rule, the concentration that produces a half-maximal response) with HepG2 is greater than 64 µg/mL; in the series on Erythrocyte it was 208 µg/mL (≈ 548 µM). Further, the solubility entry in series [1] is given as “Soluble”. The MIC (in general, the lowest concentration found to suppress growth) with Pseudomonas aeruginosa was greater than 64 µg/mL; in the series on Escherichia coli, greater than 64 µg/mL; in series [2] it was 32 µg/mL (≈ 84.4 µM); in the series with Staphylococcus aureus, greater than 64 µg/mL.

With `NCCNC(=O)C(CN)(Cc1cccc2ccccc12)Cc1cccc2ccccc12`, the solubility entry in series [1] is listed as “Soluble”. Besides, the selectivity ratio was 23 in series [3] and 6 in series [4]. In addition, the MIC with Pseudomonas aeruginosa worked out at 16 µg/mL (≈ 38.9 µM); in the series with Escherichia coli it was 16 µg/mL (≈ 38.9 µM); in series [2], 2 µg/mL (≈ 4.86 µM); in the series with Staphylococcus aureus it was 4 µg/mL (≈ 9.72 µM). Moreover, the EC50 in the series with MRC5 turned out to be 9 µg/mL (≈ 21.9 µM); with Erythrocyte, 90 µg/mL (≈ 219 µM).

`NCCNC(=O)C(CN)(Cc1ccccc1F)Cc1ccccc1F`: the EC50 in the series with HepG2 is greater than 64 µg/mL. Further, the solubility result in series [1] is reported as “Soluble”. The MIC (in the series with Pseudomonas aeruginosa; with Escherichia coli; in series [2]; in the series with Staphylococcus aureus) was greater than 64 µg/mL in each case.

Take `NCCNC(=O)C(CN)(Cc1cc(F)cc(F)c1)Cc1cc(F)cc(F)c1`: the EC50 is greater than 64 µg/mL in the series with HepG2 and 228 µg/mL (≈ 595 µM) with Erythrocyte. Also, the solubility entry in series [1] is listed as “Soluble”. In addition, the MIC in the series with Pseudomonas aeruginosa was greater than 64 µg/mL; in the series on Escherichia coli, greater than 64 µg/mL; in [2] it was 64 µg/mL (≈ 167 µM); in the series with Staphylococcus aureus it was greater than 64 µg/mL.

For the compound `NCCNC(=O)C(CN)(Cc1c(F)cccc1F)Cc1c(F)cccc1F`, the EC50 with HepG2 was greater than 64 µg/mL. In addition, in series [1], the solubility entry was “Soluble”. Moreover, the MIC (with Pseudomonas aeruginosa; in the series with Escherichia coli; in series [2]; in the series on Staphylococcus aureus) was greater than 64 µg/mL each time.

Turning to `N#CC(Cc1ccc(C(F)(F)F)cc1)(Cc1ccc(C(F)(F)F)cc1)C(=O)NCCN`, the EC50 is 23 µg/mL (≈ 51.9 µM) in the series with HepG2, 18 µg/mL (≈ 40.6 µM) in the series with MRC5 and 178 µg/mL (≈ 401 µM) with Erythrocyte. In series [1], the solubility result is “Soluble”. For the same compound, the figures for the selectivity ratio in [3] and in series [4] were 6 and 11, respectively. Further, the MIC with Pseudomonas aeruginosa came to 64 µg/mL (≈ 144 µM); in the series with Escherichia coli, 16 µg/mL (≈ 36.1 µM); in series [2] it was 8 µg/mL (≈ 18 µM); in the series on Staphylococcus aureus, 32 µg/mL (≈ 72.2 µM).

As for `N#CC(Cc1ccccc1C(F)(F)F)(Cc1ccccc1C(F)(F)F)C(=O)NCCN`, the values for the EC50 in the series with HepG2, in the series with MRC5 and in the series on Erythrocyte were 24 µg/mL (≈ 54.1 µM), 27 µg/mL (≈ 60.9 µM) and 89 µg/mL (≈ 201 µM), respectively. Also, the solubility entry in series [1] was “Soluble”. Besides, the selectivity ratio in [3] and in [4] was 6 each time. In addition, the MIC in the series with Pseudomonas aeruginosa worked out at 32 µg/mL (≈ 72.2 µM); in the series with Escherichia coli it was 16 µg/mL (≈ 36.1 µM); in series [2], 8 µg/mL (≈ 18 µM); with Staphylococcus aureus, 16 µg/mL (≈ 36.1 µM).

`N#CC(Cc1ccccc1F)(Cc1ccccc1F)C(=O)NCCN`: the EC50 was greater than 64 µg/mL in the series with HepG2 and 190 µg/mL (≈ 553 µM) with Erythrocyte. In [1], the solubility result is recorded as “Soluble”. For the same compound, the MIC in the series with Pseudomonas aeruginosa is greater than 64 µg/mL; with Escherichia coli, 64 µg/mL (≈ 186 µM); in series [2], 16 µg/mL (≈ 46.6 µM); with Staphylococcus aureus, greater than 64 µg/mL. The selectivity ratio in [4] was 3.

Regarding `CN(C)[C@@H]1C(O)=C(C(N)=O)C(=O)[C@@]2(O)C(O)=C3C(=O)c4c(O)cccc4[C@@](C)(O)[C@H]3[C@H](O)[C@@H]12.Cl` [OXYTETRACYCLINE HYDROCHLORIDE], the EC50 with HepG2 was greater than 64 µg/mL. For the same compound, the MIC in the series with Pseudomonas aeruginosa came to 20 µg/mL; in the series with Escherichia coli, 2.5 µg/mL; in [2], 0.65 µg/mL; with Staphylococcus aureus, 0.65 µg/mL.

As for `N#CC(Cc1ccc(F)c2ccccc12)(Cc1ccc(F)c2ccccc12)C(=O)NCCN`, the EC50 is 12 µg/mL (≈ 27.1 µM) with HepG2, 4 µg/mL (≈ 9.02 µM) with MRC5 and greater than 500 µg/mL with Erythrocyte. For the same compound, the solubility result in series [1] is reported as “Soluble”. In addition, the MIC in the series on Pseudomonas aeruginosa was 32 µg/mL (≈ 72.2 µM); with Escherichia coli, 4 µg/mL (≈ 9.02 µM); in series [2], 2 µg/mL (≈ 4.51 µM); in the series on Staphylococcus aureus, 4 µg/mL (≈ 9.02 µM).

`N#CC(Cc1c(F)cccc1F)(Cc1c(F)cccc1F)C(=O)NCCN`: in the series with HepG2, the EC50 is greater than 64 µg/mL. The solubility result in [1] was “Soluble”. Further, the MIC (with Pseudomonas aeruginosa; in the series with Escherichia coli; in series [2]; in the series on Staphylococcus aureus) was greater than 64 µg/mL throughout.

Turning to `NCCNC(=O)C(CN)(Cc1ccccc1Br)Cc1ccccc1Br`, the EC50 came to 48 µg/mL (≈ 102 µM) in the series on HepG2, 56 µg/mL (≈ 119 µM) with MRC5 and 271 µg/mL (≈ 578 µM) in the series on Erythrocyte. Besides, the solubility entry in series [1] is recorded as “Soluble”. Also, the selectivity ratio in series [3] and in series [4] was 4 throughout. Besides, the MIC amounted to 64 µg/mL (≈ 136 µM) with Pseudomonas aeruginosa, 64 µg/mL (≈ 136 µM) with Escherichia coli, 8 µg/mL (≈ 17 µM) in series [2] and 64 µg/mL (≈ 136 µM) in the series with Staphylococcus aureus.

On to `N#CC(Cc1ccccc1Br)(Cc1ccccc1Br)C(=O)NCCN`, for which the results for the EC50 in the series with HepG2, with MRC5 and in the series with Erythrocyte were 26 µg/mL (≈ 55.9 µM), 32 µg/mL (≈ 68.8 µM) and 211 µg/mL (≈ 454 µM), respectively. Also, in series [1], the solubility result is recorded as “Soluble”. For the same compound, the selectivity ratio was determined as 13 in series [3] and 7 in [4]. The MIC with Pseudomonas aeruginosa was greater than 64 µg/mL; with Escherichia coli, 32 µg/mL (≈ 68.8 µM); in series [2], 32 µg/mL (≈ 68.8 µM); with Staphylococcus aureus, 16 µg/mL (≈ 34.4 µM).

For `N#CC(Cc1cc(Br)cc(Br)c1)(Cc1cc(Br)cc(Br)c1)C(=O)NCCN`, the MIC (in the series with Pseudomonas aeruginosa; with Escherichia coli; in series [2]; with Staphylococcus aureus) was greater than 64 µg/mL in each case.
